Reference: ChEMBL document CHEMBL3352730, “Synthesis and effects on cell viability of flavonols and 3-methyl ether derivatives on human leukemia cells” (Eur J Med Chem, 2014)
Activity calls are given as the source filed them. No cut-off for these calls is given here.

Assays:
U-937 [1] = assay: Induction of cell cycle arrest in human U937 cells assessed as accumulation at S phase at 1 uM after 24 hrs by propidium iodide staining based flow cytometry (reference value: 18.6 +/- 0.3%); format: functional
HL-60 [2] = assay: Induction of apoptosis in human HL60 cells assessed as pro-caspase-8 cleavage by Western blotting method; format: functional, cell-based
In short: (§1)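 Cells were exposed to a range of compound concentrations and harvested at 24 h. Lysates were immunoblotted for caspase proforms and cleaved forms, and for Bcl-2 family proteins.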

HL-60 [3] = assay: Induction of cell cycle arrest in human HL60 cells assessed as accumulation at G1 phase at 10 uM after 48 hrs by propidium iodide staining based flow cytometry (reference value: 60.4 +/- 0.4%); format: functional
HL-60 [4] = assay: Induction of apoptosis in human HL60 cells assessed as pro-caspase-8 processing at 3 and 10 uM after 6 to 24 hrs by immunoblotting method; format: functional, cell-based
In short: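 Kinetic and dose-response immunoblots. Cells were treated, harvested at the indicated times, and probed with antibodies that detect both procaspase-8/-9 and their cleaved fragments.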

[5] = target: c-Jun N-terminal kinase, JNK (Homo sapiens) (UniProt P45983+P53779+P45984); assay: Increase in JNK/SAPK phosphorylation in human HL60 cells at 10 to 30 uM after 2 to 6 hrs by Western blotting method; format: cell-based; conditions: HL-60
In short: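 HL-60 cells were incubated for a time course. Extracts were immunoblotted with phospho-specific antibodies for ERK 1/2, JNK/SAPK and p38MAPK. Membranes were then stripped and reprobed for the total kinases as loading controls.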

U-937 [6] = assay: Induction of apoptosis in human U937 cells assessed as increase in caspase 8 activity using IETD-pNA substrate at 10 uM after 24 hrs; format: functional, cell-based
In short: (§2)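 Cells were given 10 µM for 24 h. Lysates were assayed for cleavage of DEVD-pNA (caspase-3/7), IETD-pNA (caspase-8) and LEHD-pNA (caspase-9). Results are expressed as fold over control, from three independent experiments in triplicate.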

U-937 [7] = assay: Induction of cell cycle arrest in human U937 cells assessed as accumulation at S phase at 3 uM after 12 hrs by propidium iodide staining based flow cytometry (reference value: 20.5 +/- 0.8%); format: functional
HL-60 [8] = assay: Induction of cell cycle arrest in human HL60 cells assessed as accumulation at subG1 phase at 10 uM after 12 hrs by propidium iodide staining based flow cytometry (reference value: 6.1 +/- 0.5%); format: functional
HL-60 [9] = assay: Induction of cell cycle arrest in human HL60 cells assessed as accumulation at subG1 phase at 1 uM after 24 hrs by propidium iodide staining based flow cytometry (reference value: 3.4 +/- 0.3%); format: functional
U-937 [10] = assay: Induction of cell cycle arrest in human U937 cells assessed as accumulation at G1 phase at 3 uM after 48 hrs by propidium iodide staining based flow cytometry (reference value: 51.9 +/- 0.9%); format: functional
U-937 [11] = assay: Induction of cell cycle arrest in human U937 cells assessed as accumulation at S phase at 10 uM after 24 hrs by propidium iodide staining based flow cytometry (reference value: 18.6 +/- 0.3%); format: functional
U-937 [12] = assay: Induction of cell cycle arrest in human U937 cells assessed as accumulation at G1 phase at 1 uM after 12 hrs by propidium iodide staining based flow cytometry (reference value: 45.8 +/- 0.8%); format: functional
U-937 [13] = assay: Increase in TRAIL expression in human U937 cells at 10 30 uM after 24 hrs by immunoblotting method; format: functional, cell-based
In short: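 HL-60 and U937 cells were treated with increasing concentrations for 24 h. Lysates were immunoblotted for TRAIL, DR4 and DR5.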

HL-60 [14] = assay: Induction of cell cycle arrest in human HL60 cells assessed as accumulation at S phase at 1 uM after 24 hrs by propidium iodide staining based flow cytometry (reference value: 17.9 +/- 0.6%); format: functional
MOLT-3 [15] = assay: Induction of apoptosis in human MOLT3 cells assessed as pro-caspase-3 cleavage by Western blotting method; format: functional, cell-based; in short: as §1
U-937 [16] = assay: Induction of cell cycle arrest in human U937 cells assessed as accumulation at subG1 phase at 3 uM after 48 hrs by propidium iodide staining based flow cytometry (reference value: 6.7 +/- 0.3%); format: functional
U-937 [17] = assay: Induction of cell cycle arrest in human U937 cells assessed as accumulation at subG1 phase at 10 uM after 12 hrs by propidium iodide staining based flow cytometry (reference value: 4.6 +/- 0.9%); format: functional
U-937 [18] = assay: Induction of Bid processing in human U937 cells by Western blotting method
MOLT-3 [19] = assay: Effect on Bax expression in human MOLT3 cells by Western blotting method; format: functional, cell-based; in short: as §1
HL-60 [20] = assay: Induction of cell cycle arrest in human HL60 cells assessed as accumulation at G2/M phase at 3 uM after 12 hrs by propidium iodide staining based flow cytometry (reference value: 18.5 +/- 0.5%); format: functional
HL-60 [21] = assay: Induction of apoptosis in human HL60 cells assessed as increase in caspase 3/7 activity DEVD-pNA substrate at 10 uM after 24 hrs; format: functional; in short: as §2
MOLT-3 [22] = assay: Induction of apoptosis in human MOLT3 cells assessed as pro-caspase-7 cleavage by Western blotting method; format: functional, cell-based; in short: as §1
MOLT-3 [23] = assay: Induction of apoptosis in human MOLT3 cells assessed as pro-caspase-9 cleavage by Western blotting method; format: functional, cell-based; in short: as §1
U-937 [24] = assay: Induction of cell cycle arrest in human U937 cells assessed as accumulation at G1 phase at 10 uM after 12 hrs by propidium iodide staining based flow cytometry (reference value: 45.8 +/- 0.8%); format: functional
HL-60 [25] = assay: Induction of apoptosis in human HL60 cells in presence of JNK/SAPK inhibitor SP600125 after 24 hrs by propidium iodide staining based flow cytometry; format: functional, cell-based
U-937 [26] = assay: Induction of cell cycle arrest in human U937 cells assessed as accumulation at G1 phase at 10 uM after 24 hrs by propidium iodide staining based flow cytometry (reference value: 49.8 +/- 1.5%); format: functional
U-937 [27] = assay: Induction of cell cycle arrest in human U937 cells assessed as accumulation at subG1 phase at 1 uM after 24 hrs by propidium iodide staining based flow cytometry (reference value: 3.9 +/- 0.8%); format: functional
MOLT-3 [28] = assay: Induction of apoptosis in human MOLT3 cells assessed as reduction in pro-caspase-4 level by Western blotting method; format: functional, cell-based; in short: as §1
HL-60 [29] = assay: Induction of apoptosis in human HL60 cells assessed as increase in caspase 8 activity using IETD-pNA substrate at 10 uM after 24 hrs; format: functional; in short: as §2
HL-60 [30] = assay: Induction of cell cycle arrest in human HL60 cells assessed as accumulation at subG1 phase at 1 uM after 48 hrs by propidium iodide staining based flow cytometry (reference value: 3.7 +/- 0.1%); format: functional
U-937 [31] = assay: Induction of apoptosis in human U937 cells assessed as pro-caspase-8 cleavage by Western blotting method; format: functional, cell-based
In short: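 U937 cells exposed to increasing concentrations of the flavonol and harvested at 24 h. Lysates were immunoblotted with antibodies that detect both the pro-caspases and their cleaved forms.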

MOLT-3 [32] = assay: Induction of apoptosis in human MOLT3 cells assessed as increase in caspase 8 activity using IETD-pNA substrate at 10 uM after 24 hrs; format: functional, cell-based; in short: as §2

O=c1c(O)c(-c2ccc(Br)cc2)oc2ccccc12
Activity (U-937 [1]): 18.9%
Activity (HL-60 [2]): Active
Activity (HL-60 [3]): 18.4%
Activity (HL-60 [4]): Active
Activity [5]: Active
Activity (U-937 [6]): Active
Activity (U-937 [7]): 22.4%
Activity (HL-60 [8]): 8.9%
Activity (HL-60 [9]): 4.1%
Activity (U-937 [10]): 38.5%
Activity (U-937 [11]): 23.7%
Activity (U-937 [12]): 45.8%
Activity (U-937 [13]): Active
Activity (HL-60 [14]): 20.7%
Activity (MOLT-3 [15]): Active
Activity (U-937 [16]): 16.3%
Activity (U-937 [17]): 4.3%
Activity (U-937 [18]): Active
Activity (MOLT-3 [19]): inactive
Activity (HL-60 [20]): 18.2%
fold change (FC) (HL-60 [21]): 4.5
Activity (MOLT-3 [22]): Active
Activity (MOLT-3 [23]): Active
Activity (U-937 [24]): 47.6%
Activity (HL-60 [25]): Active
Activity (U-937 [26]): 40.2%
Activity (U-937 [27]): 3.7%
Activity (MOLT-3 [28]): Active
fold change (FC) (HL-60 [29]): 1.7
Activity (HL-60 [30]): 3.4%
Activity (U-937 [31]): Active
Activity (MOLT-3 [32]): Active
